Data reported in ChEMBL document CHEMBL4689842, “EUbOPEN Chemogenomics Library wave 1” (2021).
Several values for one entry are separate records, joined by “and”; a condition that tells them apart may be missing. Identical values can stand only once.

System: Fibroblast
Assay: Multiplex assay against human fibroblast
Assay type: toxicity, cell-based
In short: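 Phenotypes for tubulin, mitochondrial mass and membrane permeability are expressed as per cents of healthy-nucleus cells. Cells were stained live at seeding with Hoechst33342, BioTracker Green Microtubule Cytoskeleton Dye, MitoTracker Red and Annexin V Alexa Fluor 680, then imaged after compound addition on a CQ1 microscope at 37°C and 5% CO2. Machine-learning gating in CellPathfinder separated Hoechst high-intensity objects from normal cells, divided normal cells by nuclear state (healthy, pyknosed, fragmented) and divided pyknosed cells into mitotic or apoptotic.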

[1] = 12 h, 1 µM, compound concentration 1 uM, replicate 1
[2] = 12 h, 1 µM, compound concentration 1 uM, replicate 2
[3] = 12 h, 10 µM, compound concentration 10 uM, replicate 1
[4] = 12 h, 10 µM, compound concentration 10 uM, replicate 2
[5] = 24 h, 1 µM, compound concentration 1 uM, replicate 1
[6] = 24 h, 1 µM, compound concentration 1 uM, replicate 2
[7] = 24 h, 10 µM, compound concentration 10 uM, replicate 1
[8] = 24 h, 10 µM, compound concentration 10 uM, replicate 2
[9] = 48 h, 1 µM, compound concentration 1 uM, replicate 1
[10] = 48 h, 1 µM, compound concentration 1 uM, replicate 2
[11] = 48 h, 10 µM, compound concentration 10 uM, replicate 1
[12] = 48 h, 10 µM, compound concentration 10 uM, replicate 2

Question: Which results are given for `CS(=O)(=O)N1CCCC(NC(=O)[C@H](CCC2CCCCC2)NC(=O)c2ccc(CNC(=O)c3cnc4ccccn34)cc2)C1` (some centres undefined) [SR-302]?
Answer: Population Apoptotic (%) [1]: 63% [middle of 4 runs]; Population Fragmented Nuclei (%) [1]: 16% and 17% and 20%; Population Healthy Nuclei (%) [1]: 42% [middle of 4 runs]; Population Hoechst High Intensity Objects (%) [1]: 15% [middle of 4 runs]; Population Membrane Permeable-Phenotype (%) [1]: 31% and 23%; Population Mitochondria Different-Phenotype (%) [1]: 10% [middle of 4 runs]; Population Mitotic Cells (%) [1]: 42% [middle of 4 runs]; Population Normal (%) [1]: 85% and 84% and 80% and 87%; Population Pyknosed Nuclei (%) [1]: 55% and 40% and 41%; Population Apoptotic (%) [2]: 40% and 33% and 20%; Population Healthy Nuclei (%) [2]: 81% [middle of 4 runs]; Population Membrane Permeable-Phenotype (%) [2]: 0% and 7% and 2%; Population Mitochondria Different-Phenotype (%) [2]: 6% and 7% and 9%; Population Mitotic Cells (%) [2]: 60% and 66% and 80%; Population Normal (%) [2]: 75% and 93% and 83% and 97%; Population Pyknosed Nuclei (%) [2]: 12% [middle of 4 runs]; Total Cell Count [2]: 84 and 98 and 59; Population Apoptotic (%) [3]: 56% [middle of 4 runs]; Population Fragmented Nuclei (%) [3]: 26% [middle of 4 runs]; Population Healthy Nuclei (%) [3]: 20% and 32% and 52%; Population Hoechst High Intensity Objects (%) [3]: 11% and 19% and 9%; Population Membrane Permeable-Phenotype (%) [3]: 20% [middle of 4 runs]; Population Mitotic Cells (%) [3]: 48% [middle of 4 runs]; Population Normal (%) [3]: 88% and 80% and 91%; Population Pyknosed Nuclei (%) [3]: 51% [middle of 4 runs]; Population Tubulin-Different-Phenotype (%) [3]: 86% [middle of 4 runs]; Total Cell Count [3]: 137 [middle of 4 runs]; Population Apoptotic (%) [4]: 71% [middle of 4 runs]; Population Healthy Nuclei (%) [4]: 34% and 80% and 83%; Population Membrane Permeable-Phenotype (%) [4]: 18% and 23% and 11%; Population Normal (%) [4]: 66% and 92% and 93% and 96%; Population Pyknosed Nuclei (%) [4]: 17% and 7% and 9%; Population Tubulin-Different-Phenotype (%) [4]: 91% [middle of 4 runs]; Total Cell Count [4]: 77 [middle of 4 runs]; Population Apoptotic (%) [5]: 72% [middle of 4 runs]; Population Fragmented Nuclei (%) [5]: 25% [middle of 4 runs]; Population Healthy Nuclei (%) [5]: 51% [middle of 4 runs]; Population Hoechst High Intensity Objects (%) [5]: 17% [middle of 4 runs]; Population Mitochondria Different-Phenotype (%) [5]: 7% [middle of 4 runs]; Population Mitotic Cells (%) [5]: 40% [middle of 4 runs]; Population Normal (%) [5]: 85% and 77% and 82% and 83%; Population Pyknosed Nuclei (%) [5]: 28% [middle of 4 runs]; Population Membrane Permeable-Phenotype (%) [6]: 0% and 5% and 1%; Population Mitochondria Different-Phenotype (%) [6]: 6% and 8% and 4%; Population Mitotic Cells (%) [6]: 66% [middle of 4 runs]; Population Normal (%) [6]: 76% and 95%; Total Cell Count [6]: 97 [middle of 4 runs]; Population Apoptotic (%) [7]: 57% [middle of 4 runs]; Population Fragmented Nuclei (%) [7]: 24% [middle of 4 runs]; Population Healthy Nuclei (%) [7]: 37% and 27% and 59%; Population Hoechst High Intensity Objects (%) [7]: 10% [middle of 4 runs]; Population Mitotic Cells (%) [7]: 51% [middle of 4 runs]; Population Normal (%) [7]: 100% and 89% and 80% and 92%; Population Pyknosed Nuclei (%) [7]: 51% [middle of 4 runs]; Population Tubulin-Different-Phenotype (%) [7]: 82% [middle of 4 runs]; Population Apoptotic (%) [8]: 55% [middle of 4 runs]; Population Membrane Permeable-Phenotype (%) [8]: 16% [middle of 4 runs]; Population Mitochondria Different-Phenotype (%) [8]: 75% [middle of 4 runs]; Population Mitotic Cells (%) [8]: 45% [middle of 4 runs]; Population Normal (%) [8]: 62% and 88% and 95% and 94%; Population Pyknosed Nuclei (%) [8]: 24% and 15% and 13%; Population Tubulin-Different-Phenotype (%) [8]: 72% [middle of 4 runs]; Total Cell Count [8]: 88 [middle of 4 runs]; Population Apoptotic (%) [9]: 58% and 70% and 55%; Population Fragmented Nuclei (%) [9]: 42% and 31% and 22%; Population Healthy Nuclei (%) [9]: 40% and 46% and 52%; Population Hoechst High Intensity Objects (%) [9]: 18% and 24% and 20%; Population Membrane Permeable-Phenotype (%) [9]: 14% and 36% and 20%; Population Mitochondria Different-Phenotype (%) [9]: 7% and 13% and 5%; Population Mitotic Cells (%) [9]: 41% and 30% and 44%; Population Normal (%) [9]: 81% and 75% and 79%; Population Pyknosed Nuclei (%) [9]: 17% and 21% and 24%; Population Tubulin-Different-Phenotype (%) [9]: 42% and 59% and 28%; Total Cell Count [9]: 86 and 62 and 93; Population Fragmented Nuclei (%) [10]: 19% and 14% and 23%; Population Healthy Nuclei (%) [10]: 79% and 82% and 72%; Population Hoechst High Intensity Objects (%) [10]: 13% and 8% and 15%; Population Membrane Permeable-Phenotype (%) [10]: 9% and 7%; Population Mitochondria Different-Phenotype (%) [10]: 0% and 4%; Population Normal (%) [10]: 86% and 91% and 84%; Total Cell Count [10]: 105 and 83 and 107; Population Apoptotic (%) [11]: 53% and 87% and 50%; Population Fragmented Nuclei (%) [11]: 31% and 64% and 30%; Population Healthy Nuclei (%) [11]: 47% and 22% and 30%; Population Hoechst High Intensity Objects (%) [11]: 27% and 36% and 28%; Population Mitochondria Different-Phenotype (%) [11]: 33% and 50% and 53%; Population Normal (%) [11]: 72% and 63% and 71%; Population Tubulin-Different-Phenotype (%) [11]: 70% and 64% and 92%; Total Cell Count [11]: 87 and 97 and 118; Population Apoptotic (%) [12]: 66% and 44%; Population Fragmented Nuclei (%) [12]: 35% and 26% and 27%; Population Healthy Nuclei (%) [12]: 60% and 65% and 62%; Population Membrane Permeable-Phenotype (%) [12]: 7% and 5%; Population Mitochondria Different-Phenotype (%) [12]: 37% and 45%; Population Mitotic Cells (%) [12]: 33% and 55%; Population Normal (%) [12]: 98% and 90%; Population Pyknosed Nuclei (%) [12]: 4% and 7% and 10%; Population Tubulin-Different-Phenotype (%) [12]: 91% and 93% and 96%; Total Cell Count [12]: 133 and 139
